Experimental data from ChEMBL document CHEMBL3808349, “Antineoplastic Agents. 585. Isolation of Bridelia ferruginea Anticancer Podophyllotoxins and Synthesis of 4-Aza-podophyllotoxin Structural Modifications” (2016).
In brackets after ≈: the same amount, converted by molar mass.

How the values were obtained:
Assay type in all cases: functional
NCI-H460 = experiment: Growth inhibition of human NCI-H460 cells measured after 48 hrs by sulforhodamine B assay; conditions: NCI-H460, 48 h
Method in brief: (§1)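 Cells were seeded in RPMI1640 with 5% fetal bovine serum and incubated 24 h before serial dilutions of sample were added. After 48 h exposure, cells were fixed with trichloroacetic acid and stained with sulforhodamine B, and optical density was read by plate reader.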

P388 = experiment: Growth inhibition of mouse P388 cells measured after 48 hrs by sulforhodamine B assay; conditions: P388, 48 h, read-out: ED50 (the source's name)
[1] = Growth inhibition of human BxPC3 cells measured after 48 hrs by sulforhodamine B assay; conditions: BXPC-3, 48 h; method in brief: as §1
MCF7 = experiment: Growth inhibition of human MCF7 cells measured after 48 hrs by sulforhodamine B assay; conditions: MCF7, 48 h; method in brief: as §1
[2] = Growth inhibition of human SF268 cells measured after 48 hrs by sulforhodamine B assay; conditions: SF-268, 48 h; method in brief: as §1
[3] = Growth inhibition of human DU145 cells measured after 48 hrs by sulforhodamine B assay; conditions: DU-145, 48 h; method in brief: as §1
[4] = Growth inhibition of human KM20L2 cells measured after 48 hrs by sulforhodamine B assay; conditions: KM-20L2, 48 h; method in brief: as §1

| SMILES | GI50 (NCI-H460) [µg/mL] | EC50 (P388) [µg/mL] | GI50 [1] [µg/mL] | GI50 (MCF7) [µg/mL] | GI50 [2] [µg/mL] | GI50 [3] [µg/mL] | GI50 [4] [µg/mL] |
| --- | --- | --- | --- | --- | --- | --- | --- |
| COc1cc(C2C3=C(COC3=O)Nc3cc(OC)c(OC)c(OC)c32)cc(OC)c1OC (configuration not stated) | 3.6 (≈ 8.12 µM) | 1.3 (≈ 2.93 µM) | 5.6 (≈ 12.6 µM) | 1.7 (≈ 3.83 µM) | 3.6 (≈ 8.12 µM) | 3.3 (≈ 7.44 µM) |  |
| COc1cc(C2C3=C(COC3=O)N(Cc3ccc(F)cc3)c3cc4c(cc32)OCO4)cc(OC)c1OC (configuration not stated) | 0.031 (≈ 0.0613 µM) | 1.9 (≈ 3.76 µM) | 0.046 (≈ 0.091 µM) | 0.037 (≈ 0.0732 µM) | 0.03 (≈ 0.0593 µM) | 0.047 (≈ 0.093 µM) | 0.033 (≈ 0.0653 µM) |
| COc1cc([C@@H]2c3cc4c(c(O[C@@H]5O[C@H](CO)[C@@H](O)[C@H](O)[C@H]5O)c3C[C@H]3COC(=O)[C@@H]32)OCO4)cc(OC)c1OC | 0.28 (≈ 0.486 µM) | 0.21 (≈ 0.364 µM) | > 1 | 0.85 (≈ 1.47 µM) | 0.27 (≈ 0.468 µM) | > 1 | > 1 |
| COc1cc([C@@H]2c3cc4c(c(O)c3C[C@H]3COC(=O)[C@@H]32)OCO4)cc(OC)c1OC [BETA-PELTATIN A] | 0.00077 (≈ 0.00186 µM) | 0.0031 (≈ 0.00748 µM) | 0.0012 (≈ 0.0029 µM) | 0.00055 (≈ 0.00133 µM) | 0.0004 (≈ 0.000965 µM) | 0.0021 (≈ 0.00507 µM) | 0.0076 (≈ 0.0183 µM) |
| COc1cc(C2C3=C(COC3=O)Nc3cc(OC)c(OC)c(OC)c32)cc(Br)c1OC (configuration not stated) | 0.35 (≈ 0.711 µM) | 0.11 (≈ 0.223 µM) | 0.56 (≈ 1.14 µM) | 0.12 (≈ 0.244 µM) | 0.11 (≈ 0.223 µM) | 0.42 (≈ 0.853 µM) |  |
| O=C1OCC2=C1C(c1cccc3c1OCO3)c1cc3c(cc1N2)OCO3 (configuration not stated) | 0.021 (≈ 0.0598 µM) | 0.17 (≈ 0.484 µM) | 0.065 (≈ 0.185 µM) | 0.0039 (≈ 0.0111 µM) | 0.0089 (≈ 0.0253 µM) | 0.041 (≈ 0.117 µM) |  |
| COc1cc(C2C3=C(COC3=O)N(CCCn3ccnc3)c3cc4c(cc32)OCO4)cc(OC)c1OC (configuration not stated) | 3 (≈ 5.93 µM) | 2 (≈ 3.96 µM) | 2.9 (≈ 5.74 µM) | 0.64 (≈ 1.27 µM) | 2.5 (≈ 4.95 µM) | 2.1 (≈ 4.15 µM) | 2.2 (≈ 4.35 µM) |
| COc1cc(C2C3=C(COC3=O)N(CCc3ccc([N+](=O)[O-])cc3)c3cc4c(cc32)OCO4)cc(OC)c1OC (configuration not stated) | 0.3 (≈ 0.549 µM) |  | 0.39 (≈ 0.714 µM) | 0.08 (≈ 0.146 µM) | 0.2 (≈ 0.366 µM) | 0.3 (≈ 0.549 µM) | 0.26 (≈ 0.476 µM) |
| COc1cc(C2C3=C(COC3=O)N(C3CCCCC3)c3cc4c(cc32)OCO4)cc(OC)c1OC (configuration not stated) | 0.27 (≈ 0.563 µM) | 3.4 (≈ 7.09 µM) | 0.17 (≈ 0.355 µM) | 0.052 (≈ 0.108 µM) | 0.066 (≈ 0.138 µM) | 0.27 (≈ 0.563 µM) | 0.24 (≈ 0.5 µM) |
| COc1cc(C2C3=C(COC3=O)N(CCN3CCCCC3)c3cc4c(cc32)OCO4)cc(OC)c1OC (configuration not stated) | > 10 | 1.7 (≈ 3.34 µM) | 4.4 (≈ 8.65 µM) | > 10 | > 10 | > 10 | > 10 |
| COc1cc(C2C3=C(COC3=O)N(CCc3ccc(F)cc3)c3cc4c(cc32)OCO4)cc(OC)c1O (configuration not stated) | 0.36 (≈ 0.712 µM) | 0.21 (≈ 0.415 µM) | 1.4 (≈ 2.77 µM) | 0.34 (≈ 0.673 µM) | 0.48 (≈ 0.95 µM) | 0.38 (≈ 0.752 µM) |  |
| COc1cc(C2C3=C(COC3=O)Nc3cc4c(cc32)OCO4)cc(OC)c1OC (configuration not stated) |  | 0.0018 (≈ 0.00453 µM) |  |  |  |  |  |
| COc1cc([C@H]2c3cc4c(cc3C[C@H]3COC(=O)[C@H]32)OCO4)cc(OC)c1OC [ISOPICRODEOXYPODOPHYLLOTOXIN] |  | < 0.1 |  |  |  |  |  |
| COc1cc(C2C3=C(COC3=O)N(Cc3ccco3)c3cc4c(cc32)OCO4)cc(OC)c1O (configuration not stated) | 0.24 (≈ 0.518 µM) | 0.89 (≈ 1.92 µM) | 1 (≈ 2.16 µM) | 0.054 (≈ 0.117 µM) | 0.061 (≈ 0.132 µM) | 0.39 (≈ 0.842 µM) |  |
| COc1cc(C2C3=C(COC3=O)N(CCCO)c3cc4c(cc32)OCO4)cc(OC)c1OC (configuration not stated) | 0.33 (≈ 0.725 µM) | 0.28 (≈ 0.615 µM) | 0.48 (≈ 1.05 µM) | 0.34 (≈ 0.746 µM) | 0.36 (≈ 0.79 µM) | 0.49 (≈ 1.08 µM) | 0.38 (≈ 0.834 µM) |
